In PMC3263826 (ACS medicinal chemistry letters, 2011):

Experiments:
rat MAO A = target: T1, rat MAO A (Rattus norvegicus, UniProt P21396); assay: Inhibition of purified recombinant rat MAO A; assay type: biochemical; conditions: accessible concentration range (~100 μM)
T1 sequence (P21396 1-526): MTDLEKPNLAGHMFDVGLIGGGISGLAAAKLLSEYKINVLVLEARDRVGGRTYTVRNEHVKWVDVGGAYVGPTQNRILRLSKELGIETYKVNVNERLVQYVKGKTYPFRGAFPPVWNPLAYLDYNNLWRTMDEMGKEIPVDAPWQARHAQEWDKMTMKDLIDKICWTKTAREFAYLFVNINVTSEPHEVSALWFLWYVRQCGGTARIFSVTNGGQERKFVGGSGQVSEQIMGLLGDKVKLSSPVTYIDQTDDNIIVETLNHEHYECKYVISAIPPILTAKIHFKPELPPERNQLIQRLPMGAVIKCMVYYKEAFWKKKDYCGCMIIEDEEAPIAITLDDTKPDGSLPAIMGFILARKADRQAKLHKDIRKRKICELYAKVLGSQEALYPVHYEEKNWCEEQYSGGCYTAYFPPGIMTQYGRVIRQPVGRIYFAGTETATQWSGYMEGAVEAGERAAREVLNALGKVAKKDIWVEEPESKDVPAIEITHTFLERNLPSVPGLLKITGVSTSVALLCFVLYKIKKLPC

human MAO B = target: T2, human MAO B (Homo sapiens, UniProt P27338); assay: Inhibition of purified recombinant human MAO B; assay type: biochemical; conditions: for inhibition pattern with MAO B: species not given
T2 sequence (P27338 1-520): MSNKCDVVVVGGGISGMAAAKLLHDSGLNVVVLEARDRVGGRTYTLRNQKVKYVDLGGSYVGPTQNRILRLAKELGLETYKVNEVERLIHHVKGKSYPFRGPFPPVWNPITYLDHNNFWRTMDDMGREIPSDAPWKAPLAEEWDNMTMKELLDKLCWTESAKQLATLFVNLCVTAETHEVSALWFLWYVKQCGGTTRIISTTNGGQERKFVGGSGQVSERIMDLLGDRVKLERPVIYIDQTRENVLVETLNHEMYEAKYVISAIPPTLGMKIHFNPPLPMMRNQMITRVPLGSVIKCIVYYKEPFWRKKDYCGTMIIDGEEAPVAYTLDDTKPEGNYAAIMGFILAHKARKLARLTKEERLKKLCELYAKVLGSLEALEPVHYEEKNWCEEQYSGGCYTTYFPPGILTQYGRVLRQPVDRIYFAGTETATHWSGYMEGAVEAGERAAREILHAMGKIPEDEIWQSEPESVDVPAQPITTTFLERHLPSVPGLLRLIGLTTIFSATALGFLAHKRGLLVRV

[1] = cited from earlier work
[2] = tested on: MPTP-mouse model for Parkinson's disease; conditions: cited from earlier work
human MAO A = target: T3, human MAO A (Homo sapiens, UniProt P21397); assay: Inhibition of purified recombinant human MAO A; assay type: biochemical; conditions: for inhibition pattern with MAO A: species not given
T3 sequence (P21397 1-527): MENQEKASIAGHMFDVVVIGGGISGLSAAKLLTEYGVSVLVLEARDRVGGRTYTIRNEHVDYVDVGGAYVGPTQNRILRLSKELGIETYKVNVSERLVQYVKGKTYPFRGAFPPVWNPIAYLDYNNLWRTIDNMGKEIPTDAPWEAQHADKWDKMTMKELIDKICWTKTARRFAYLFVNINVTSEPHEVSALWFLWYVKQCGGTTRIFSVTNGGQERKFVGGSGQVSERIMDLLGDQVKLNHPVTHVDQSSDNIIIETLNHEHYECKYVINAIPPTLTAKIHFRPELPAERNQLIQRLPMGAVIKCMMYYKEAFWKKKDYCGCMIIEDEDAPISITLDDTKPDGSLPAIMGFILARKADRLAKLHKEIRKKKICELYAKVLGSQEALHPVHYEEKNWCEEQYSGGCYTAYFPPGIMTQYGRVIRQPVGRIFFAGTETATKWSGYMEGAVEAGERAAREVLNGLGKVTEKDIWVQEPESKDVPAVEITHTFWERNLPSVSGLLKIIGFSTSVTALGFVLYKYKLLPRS

[3] = target: human histone demethylase LSD1 (Homo sapiens, UniProt O60341); assay: Inhibition of human histone demethylase LSD1; assay type: biochemical; conditions: concentrations up to 100 μM
In short: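 Enzyme is recombinant human LSD1 purified as a complex with CoREST. Test compound was assayed at concentrations up to 100 μM.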

| inhibitory activity against rat MAO A (rat MAO A) | inhibition pattern with MAO B (human MAO B) | inhibitory activity against human MAO A (human MAO A; accessible concentration range (~100 μM)) | inhibition of LSD1 [3] | substrate of MAO B (human MAO B; time course of hours) | inhibition pattern with MAO A (human MAO A) | substrate of MAO A (human MAO A; time course of hours) | SMILES | brain (therapeutic neuroprotective) concentration ([1]; monkey, in vivo) | plasma concentration ([1]; monkeys with induced symptoms characteristic of Parkinson's disease) | neuroprotection in MPTP-mouse model [2] |
| --- | --- | --- | --- | --- | --- | --- | --- | --- | --- | --- |
| does not exhibit any inhibitory activity | competitively | does not exhibit any inhibitory activity | No inhibition |  |  |  | CCc1ccc(CCOc2ccc(CC3SC(=O)NC3=O)cc2)nc1 (centres unmarked) [Pioglitazone, pioglitazone] | ~ 0.14 μM | ~ 4.9 μM | effective neuroprotectant |
|  | competitively |  | No inhibition | very slow substrate | competitively | very slow substrate | CN(CCOc1ccc(CC2SC(=O)NC2=O)cc1)c1ccccn1 (centres unmarked) [Rosiglitazone, rosiglitazone] |  |  |  |
|  | non-competitive |  |  |  | non-competitive |  | Cc1c(C)c2c(c(C)c1O)CCC(C)(COc1ccc(CC3SC(=O)NC3=O)cc1)O2 (centres unmarked) [Troglitazone, troglitazone] |  |  |  |
